pKd: −log10 of the molar value. The source made the active and inactive calls. The rule behind the calls is not given here.
Key:
[1] = molecular target: Vasopressin V2 receptor (Homo sapiens) (UniProt P30518); experiment: Antagonist activity at AVPR2 (unknown origin) assessed as inhibition of [Arg8]-Vasopressin induced beta arrestin recruitment at 10 uM; assay type: functional
[2] = molecular target: Vasopressin V2 receptor (Homo sapiens) (UniProt P30518); experiment: Antagonist activity at AVPR2 (unknown origin) assessed as inhibition of [Arg8]-Vasopressin induced cAMP production at 10 to 100 uM; assay type: functional
[3] = molecular target: Vasopressin V2 receptor (Homo sapiens) (UniProt P30518); experiment: Agonist activity at AVPR2 (unknown origin) assessed as stimulation of beta arrestin recruitment; assay type: functional
[4] = molecular target: Vasopressin V2 receptor (Homo sapiens) (UniProt P30518); experiment: Agonist activity at AVPR2 (unknown origin) assessed as stimulation of cAMP production; assay type: functional
[5] = molecular target: T1, Beta-2 adrenergic receptor (Homo sapiens, UniProt P07550); experiment: Antagonist activity at human beta2 adrenoceptor containing C-terminus of V2 vasopressin receptor expressed in HEK293 cells assessed as inhibition of isoproterenol-induced beta arrestin recruitment at 100 uM after 15 to 18 hrs by luciferase reporter gene assay; assay type: functional, cell-based
Target sequence in this assay (P07550 whole entry, looked up): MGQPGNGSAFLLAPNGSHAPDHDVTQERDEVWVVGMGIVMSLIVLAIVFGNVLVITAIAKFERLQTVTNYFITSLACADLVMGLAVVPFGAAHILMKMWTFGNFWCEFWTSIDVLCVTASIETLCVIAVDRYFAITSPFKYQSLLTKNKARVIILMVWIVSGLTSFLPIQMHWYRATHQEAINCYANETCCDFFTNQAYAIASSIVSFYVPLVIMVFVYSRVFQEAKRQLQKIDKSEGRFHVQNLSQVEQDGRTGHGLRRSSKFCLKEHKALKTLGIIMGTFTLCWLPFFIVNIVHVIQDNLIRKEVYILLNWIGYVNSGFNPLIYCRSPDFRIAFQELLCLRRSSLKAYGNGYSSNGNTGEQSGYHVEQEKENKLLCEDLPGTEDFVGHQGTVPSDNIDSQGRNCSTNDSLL

[6] = molecular target: T1, Beta-2 adrenergic receptor; experiment: Antagonist activity at human beta2 adrenoceptor expressed in HEK293 cells assessed as inhibition of isoproterenol-induced cAMP production at 100 uM after 5 mins by luciferase reporter gene assay; assay type: functional, cell-based
Target sequence in this assay (P07550 whole entry, looked up): as above

[7] = molecular target: T1, Beta-2 adrenergic receptor; experiment: Agonist activity at human beta2 adrenoceptor containing C-terminus of V2 vasopressin receptor expressed in HEK293 cells assessed as stimulation of beta arrestin recruitment after 15 to 18 hrs by luciferase reporter gene assay; assay type: functional, cell-based
Target sequence in this assay (P07550 whole entry, looked up): as above

[8] = molecular target: T1, Beta-2 adrenergic receptor; experiment: Agonist activity at human beta2 adrenoceptor expressed in HEK293 cells assessed as stimulation of cAMP production after 5 mins by luciferase reporter gene assay; assay type: functional, cell-based
Target sequence in this assay (P07550 whole entry, looked up): as above

[9] = molecular target: Beta-1 adrenergic receptor (Homo sapiens) (UniProt P08588); experiment: Displacement of [125I]-Cyanopindolol from human beta1 adrenoceptor expressed in HEK293 cells after 90 mins by gamma counting analysis; assay type: cell-based
Sequence of Beta-1 adrenergic receptor (Homo sapiens) (P08588 whole entry, looked up): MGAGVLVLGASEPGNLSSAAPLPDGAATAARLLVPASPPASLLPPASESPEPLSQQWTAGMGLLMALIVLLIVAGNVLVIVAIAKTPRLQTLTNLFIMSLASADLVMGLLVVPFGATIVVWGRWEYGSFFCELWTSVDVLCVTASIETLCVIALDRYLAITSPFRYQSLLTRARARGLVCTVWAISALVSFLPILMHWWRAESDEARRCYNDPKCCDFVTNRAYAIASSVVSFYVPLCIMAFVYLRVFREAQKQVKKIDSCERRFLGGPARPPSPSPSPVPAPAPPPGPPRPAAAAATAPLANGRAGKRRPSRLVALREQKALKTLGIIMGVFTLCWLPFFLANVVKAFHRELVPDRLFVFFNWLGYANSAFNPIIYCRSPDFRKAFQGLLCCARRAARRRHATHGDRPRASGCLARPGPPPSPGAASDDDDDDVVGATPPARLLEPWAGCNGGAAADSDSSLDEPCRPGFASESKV

[10] = molecular target: T1, Beta-2 adrenergic receptor; experiment: Displacement of [125I]-Cyanopindolol from human beta2 adrenoceptor expressed in HEK293 cells after 90 mins by gamma counting analysis; assay type: cell-based
Target sequence in this assay (P07550 whole entry, looked up): as the sequence (P07550 whole entry, looked up) above

[11] = molecular target: T1, Beta-2 adrenergic receptor; experiment: Binding affinity to N-terminal FLAG-tagged C-terminal His-10-tagged human beta2 adrenoceptor expressed in insect Sf9 cells by surface plasmon resonance analysis in presence of dodecyl maltoside
Target sequence in this assay (P07550 whole entry, looked up): as above

[12] = molecular target: T1, Beta-2 adrenergic receptor; experiment: Binding affinity to N-terminal FLAG-tagged C-terminal His-10-tagged human beta2 adrenoceptor expressed in insect Sf9 cells by surface plasmon resonance analysis
Target sequence in this assay (P07550 whole entry): as the sequence (P07550 whole entry, looked up) above

[13] = molecular target: T1, Beta-2 adrenergic receptor; experiment: Binding affinity to N-terminal FLAG-tagged C-terminal His-10-tagged human beta2 adrenoceptor expressed in insect Sf9 cells by surface plasmon resonance analysis in presence of maltose neopentyl glycol; details: for pKd: read-out: Kd
Outline: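 Same NTA chip capture of His-10-tagged purified receptor as the primary SPR screen, but the binding run was done in MNG detergent. KD by SPR.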
Target sequence in this assay (P07550 whole entry): as the sequence (P07550 whole entry, looked up) above

[14] = molecular target: T1, Beta-2 adrenergic receptor; experiment: Antagonist activity at human beta2 adrenoceptor containing C-terminus of V2 vasopressin receptor expressed in HEK293 cells assessed as inhibition of isoproterenol-induced beta arrestin recruitment at 10 uM after 15 to 18 hrs by luciferase reporter gene assay; assay type: functional, cell-based
[15] = molecular target: T1, Beta-2 adrenergic receptor; experiment: Antagonist activity at human beta2 adrenoceptor expressed in HEK293 cells assessed as inhibition of isoproterenol-induced cAMP production at 10 uM after 5 mins by luciferase reporter gene assay; assay type: functional, cell-based
[16] = molecular target: T1, Beta-2 adrenergic receptor; details: Sf9

Sequence of Vasopressin V2 receptor (Homo sapiens) (P30518 whole entry): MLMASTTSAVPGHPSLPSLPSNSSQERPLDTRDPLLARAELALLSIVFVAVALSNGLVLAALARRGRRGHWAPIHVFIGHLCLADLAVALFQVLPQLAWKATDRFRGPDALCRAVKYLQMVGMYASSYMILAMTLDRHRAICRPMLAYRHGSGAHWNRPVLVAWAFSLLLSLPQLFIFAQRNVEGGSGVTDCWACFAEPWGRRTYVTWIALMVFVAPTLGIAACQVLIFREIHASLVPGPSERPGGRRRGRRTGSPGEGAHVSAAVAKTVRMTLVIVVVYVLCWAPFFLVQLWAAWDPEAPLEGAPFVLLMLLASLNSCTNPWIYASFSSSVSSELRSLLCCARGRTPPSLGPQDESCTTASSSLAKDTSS

With `Clc1cncc(Cl)c1N1CCNCC1` the inhibition [1] was “inactive”, the inhibition [2] was “inactive” and the Activity [3] was “inactive”. The Activity [4] was “inactive”, the inhibition [5] was “Active” and the inhibition [6] was “Active”. For the same molecule, the Activity [7] was “inactive”, the Activity [8] was “inactive” and the Kic [9] was 12.9 µM. The Kic [10] was 15 µM, the Activity [11] was “Active” and the pKd [12] was 5.46.

`Cc1ccc2nc(C(F)(F)F)cc(N3CCN(C)CC3)c2c1` showed a pKd [13] of 5.74.

Work on `c1ccc2c(N3CCNCC3)ccnc2c1` yielded a pKd [13] of 6.46.

For `FC(F)(F)c1ccc2c(N3CCNCC3)ccnc2c1`, the pKd [13] was 5.10.

Molecule `c1cc(N2CCNCC2)ccn1` has a pKd [13] of 3.85.

`Clc1ccc2c(N3CCNCC3)ccnc2c1` was tested, and the inhibition [1] was “inactive”, the inhibition [2] was “inactive” and the Activity [3] was “inactive”. The Activity [4] was “inactive”, the inhibition [14] was “Active” and the inhibition [15] was “Active”. The Activity [7] was “inactive”, the Activity [8] was “inactive” and the Kic [9] was 0.152 µM. For the same molecule, the Kic [10] was 0.191 µM, the pKd [13] was 7.12 and the Activity [11] was “Active”. The pKd [12] was 7.08 and the Ka [16] was 6.62 ×10⁵ /M/s.

In the case of `c1ccc2c(C3CCNCC3)c[nH]c2c1`, the inhibition [1] was “inactive”, the inhibition [2] was “inactive” and the Activity [3] was “inactive”. The Activity [4] was “inactive”, the inhibition [5] was “Active” and the inhibition [6] was “Active”. The Activity [7] was “inactive”, the Activity [8] was “inactive” and the Kic [9] was 9.9 µM. The Kic [10] was 14.1 µM, the Activity [11] was “Active” and the pKd [12] was 4.65.

For `Cc1ccc2nc(C(F)(F)F)cc(N3CCC(F)(F)CC3)c2c1`, the pKd [13] was 4.17.

In the case of `Cc1ccc2nc(C(F)(F)F)cc(N3CCOCC3)c2c1`, the Kd ([13]; sf9) was “Not Active”.

In the case of `Cc1cc(N2CCNCC2)c2ccccc2n1`, the inhibition [1] was “inactive”, the inhibition [2] was “inactive” and the Activity [3] was “inactive”. For the same molecule, the Activity [4] was “inactive”, the pKd [13] was 7.14 and the pKd [12] was 7.03.

Work on `FC(F)(F)c1cc(N2CCNCC2)c2ccccc2n1` yielded a pKd [13] of 7.07.

From ChEMBL document CHEMBL2440021, “Discovery of β2 Adrenergic Receptor Ligands Using Biosensor Fragment Screening of Tagged Wild-Type Receptor” (ACS Med Chem Lett, 2013)
